In ChEMBL document CHEMBL1125144, “5-[(Aminoalkyl)amino]imidazo[4,5,1-de]acridin-6-ones as a novel class of antineoplastic agents. Synthesis and biological activity” (J Med Chem, 1990) one finds T/C and IC50 data, which are given here for 20 molecules.

Values joined by “and” are separate entries in the source; they are usually repeats but may differ in a detail not shown here. Identical values can stand only once.

The subject of assay [1] is P388. Put plainly: In vivo antitumor activity was determined against P 388 leukemia cells implanted (ip) in BDF1 mice at a dose of 150 mg/kg. It counts as functional, Mus musculus. In a few lines:
(§1)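 Groups of eight BDF1 mice received 10⁶ P388 cells ip on day 0. Control groups of 18 mice received saline. Read-out is T/C (%). T/C ≤85% is scored toxic and ≥125% significant activity. Some doses were repeated in an independent multidose assay.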

In a further assay the test system is HeLa. Nature of the assay: In vitro cytotoxic activity against HeLaS3 cells in tissue culture was determined. It counts as functional, cell-based. The note with it: Homo sapiens. The gist of the method: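 HeLa S3 cells grown in tissue culture. Read-out is the concentration giving 50% inhibition. Significant cytotoxicity is defined as 50% inhibition at <1 µg/mL. Values are the mean of three independent experiments.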

Assay [2] deals with P388. Put plainly: In vivo antitumor activity was determined against P 388 leukemia cells implanted (ip) in BDF1 mice at a dose of 100 mg/kg. It counts as functional, Mus musculus. In a few lines:
as §1

Assay [3] relates to P388. Nature of the assay: In vivo antitumor activity was determined against P 388 leukemia cells implanted (ip) in BDF1 mice at a dose of 25 mg/kg. It counts as functional, Mus musculus. The gist of the method: as §1
Assay [4] concerns P388. Put plainly: In vivo antitumor activity was determined against P 388 leukemia cells implanted (ip) in BDF1 mice a dose of 75 mg/kg. It counts as functional, Mus musculus. In a few lines:
as §1

The subject of assay [5] is P388. Put plainly: In vivo antitumor activity was determined against P 388 leukemia cells implanted (ip) in BDF1 mice at a dose of 30 mg/kg. It counts as functional, Mus musculus. The gist of the method: as §1
Assay [6] concerns P388. Nature of the assay: In vivo antitumor activity was determined against P 388 leukemia cells implanted (ip) in BDF1 mice at a dose of 90 mg/kg. It counts as functional, Mus musculus. In a few lines: as §1
The subject of assay [7] is P388. Nature of the assay: In vivo antitumor activity was determined against P 388 leukemia cells implanted (ip) in BDF1 mice at a dose of 75. It counts as functional, Mus musculus. In a few lines: as §1
For assay [8], the system named is P388. Nature of the assay: In vivo antitumor activity was determined against P 388 leukemia cells implanted (ip) in BDF1 mice at a dose of 50 mg/kg. It counts as functional, Mus musculus. In a few lines: as §1
Assay [9] deals with P388. Put plainly: In vivo antitumor activity was determined against P 388 leukemia cells implanted (ip) in BDF1 mice at a dose of 175 mg/kg. It counts as functional, Mus musculus. The gist of the method:
as §1

Assay [10] has as its system P388. Nature of the assay: In vivo antitumor activity was determined against P 388 leukemia cells implanted (ip) in BDF1 mice at a dose of 60 mg/kg. It counts as functional, Mus musculus. In a few lines:
as §1

Assay [11] concerns P388. Put plainly: In vivo antitumor activity was determined against P 388 leukemia cells implanted (ip) in BDF1 mice at a dose of 75 mg/kg. It counts as functional, Mus musculus. The gist of the method:
as §1

As usually defined, the T/C is the ratio of treated to control. What is called IC50 is the concentration that gives 50% inhibition. Read a high IC50 as lower potency. As to `Cc1nc2ccc(NCCCN(C)C)c3c(=O)c4ccccc4n1c23.Cl.Cl`, the T/C with P388 [1] is reported as 122%. Half-maximal inhibition with HeLa (IC50) was put at 0.11 µg/mL.

In the assay on P388 [2], `CN(C)CCCCCNc1ccc2ncn3c4ccccc4c(=O)c1c23.Cl.Cl` yielded a T/C of 110%. In the assay with HeLa, this molecule registered an IC50 of 0.5 µg/mL.

Consider `CCc1nc2ccc(NCCN(C)C)c3c(=O)c4ccccc4n1c23.Cl.Cl`, for which the T/C with P388 [2] was 200%. In addition, the IC50 with HeLa turned out to be 0.11 µg/mL.

`CN(C)CCCNc1ccc(N)c2nc3ccccc3c(O)c12.Cl.Cl` returned a T/C in the assay with P388 [3] of less than 85%. In the assay with HeLa, the IC50 stood at 0.25 µg/mL.

As for `CC(=O)Nc1ccc(NCCN(C)C)c2c(O)c3ccccc3nc12.Cl.Cl`, in the assay with P388 [4], the T/C stood at 137%. In the assay on HeLa, this molecule yielded an IC50 of more than 5 µg/mL.

As to `CN(C)CCCNc1ccc2ncn3c4ccccc4c(=O)c1c23.Cl.Cl`, the T/C with P388 [2] (100 mg/kg) was 133% and 120%. The same molecule displayed an IC50 in the assay on HeLa of 0.15 µg/mL.

Regarding `CN(C)CCCNc1ccc2nc(-c3ccccc3)n3c4ccccc4c(=O)c1c23.Cl.Cl`, the T/C in the assay on P388 [5] amounted to 110%. The same molecule yielded an IC50 with HeLa of 0.28 µg/mL.

In turn, `CCc1nc2ccc(NCCCN(C)C)c3c(=O)c4ccccc4n1c23.Cl.Cl` came in with a T/C in the assay with P388 [6] of 130%. The molecule also registered an IC50 in the assay on HeLa of 0.25 µg/mL.

As to `CN(C)CCCNc1ccc([N+](=O)[O-])c2nc3ccccc3c(O)c12.Cl`, the values for the T/C in the assay on P388 [7] and in the assay on P388 [2] were 190% and 189%, respectively. In the assay with HeLa, this molecule had an IC50 of 0.04 µg/mL.

`CN(C)CCNc1ccc2ncn3c4ccccc4c(=O)c1c23.Cl.Cl`: in the assay with P388 [3] (25 mg/kg), the T/C was 180% and 188%. This molecule displayed an IC50 with HeLa of 0.06 µg/mL.

Consider `CN(C)CCNc1ccc([N+](=O)[O-])c2nc3ccccc3c(O)c12.Cl`, for which the T/C in the assay with P388 [3] (25 mg/kg) was 160% and 166%; in the assay with P388 [8], 185%. In the assay on HeLa, this molecule had an IC50 of 0.15 µg/mL.

As for `Cc1nc2ccc(NCCN(C)C)c3c(=O)c4ccccc4n1c23.Cl.Cl`, the T/C with P388 [8] (50 mg/kg) is 190% and 230%. For the same molecule, the IC50 with HeLa worked out at 0.05 µg/mL.

In the case of `CCCc1nc2ccc(NCCN(C)C)c3c(=O)c4ccccc4n1c23.Cl.Cl`, the T/C in the assay on P388 [9] was 211% and 233%. This molecule showed an IC50 in the assay with HeLa of 0.2 µg/mL.

Take `CC(C)c1nc2ccc(NCCN(C)C)c3c(=O)c4ccccc4n1c23.Cl.Cl`: in the assay with P388 [1], the T/C was found to be 166%. The same molecule registered an IC50 with HeLa of 0.37 µg/mL.

Take `CN(C)CCNc1ccc(N)c2nc3ccccc3c(O)c12.Cl.Cl`: in the assay with P388 [2], the T/C is on record as less than 85%. The IC50 in the assay with HeLa came out at 2.93 µg/mL.

With `CN(C)CCNc1ccc2nc(-c3ccccc3)n3c4ccccc4c(=O)c1c23.Cl.Cl`, the T/C in the assay on P388 [8] is 150%. Further, the IC50 with HeLa is 0.43 µg/mL.

For the molecule `CN(C)CCCCCNc1ccc([N+](=O)[O-])c2nc3ccccc3c(O)c12.Cl`, the T/C with P388 [10] was found to be 144%. This molecule also yielded an IC50 in the assay on HeLa of 0.13 µg/mL.

In the assay with P388 [11], `CCCCCCCCc1nc2ccc(NCCN(C)C)c3c(=O)c4ccccc4n1c23.Cl.Cl` returned a T/C of less than 85%. The molecule further came in with an IC50 with HeLa of 0.2 µg/mL.

For the molecule `CC(=O)Nc1ccc(NCCCN(C)C)c2c(O)c3ccccc3nc12.Cl.Cl`, the IC50 in the assay with HeLa was more than 5 µg/mL.

Take `CN(C)CCCCCNc1ccc(N)c2nc3ccccc3c(O)c12.Cl.Cl`: in the assay with HeLa, the IC50 came to 1.05 µg/mL.
